Experimental findings from ChEMBL document CHEMBL1121364, “Nucleoside conjugates as potential antitumor agents. 3. Synthesis and antitumor activity of 1-(beta-D-arabinofuranosyl)cytosine conjugates of corticosteroids” (1980) are described below.

The test system of assay [1] is L1210. Briefly: In Vitro evaluation for the antiproliferative activity by observing the growth inhibition of L1210 lymphoid leukemia cells in culture at 72 hour. The format is functional, Mus musculus. The method in brief:
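Growth of L1210 lymphoid leukemia cells in culture measured by Trypan blue exclusion of viable cells after 72 h of drug exposure. ED50 is the concentration giving 50% growth inhibition. In some runs the compound was first preincubated in medium at 37 °C for 24 or 48 h before the assay.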

The subject of assay [2] is L1210. Nature of the assay: Antitumor activity in mice with intraperitoneal implanted L1210 lymphoid leukemia at the dose 50 mg/kg/day x 5 was determined as weight change (g/mouse) on 8th day. The format is functional. The method in brief: (§1)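 C3D2F1/J female mice (C3H/HeJ × DBA/2J), groups of six to eight, average 25 g, inoculated ip with 1 × 10^6 L1210 ascites cells taken from DBA/2Ha donor mice carrying 3-5 day tumors. Compound dissolved in 0.154 N NaOH, then neutralized with 0.154 N HCl to give 0.9% NaCl. Given ip daily for 5 consecutive days starting 24 h after implantation. Body weight change per mouse recorded on day 8.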

Assay [3] has as its system L1210. Nature of the assay: Antitumor activity in the mice with intraperitoneal implanted L1210 lymphoid leukemia at the dose 50 mg/kg/day x 5 was determined and number of animals survived on 30 th day were reported; 0/8. The format is functional, Mus musculus. The method in brief: (§2)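 Female C3D2F1/J mice (C3H/HeJ × DBA/2J), groups of six to eight, average weight 25 g. Each mouse got 1 × 10^6 L1210 ascites cells ip, taken from DBA/2Ha donor mice bearing 3-5 day tumors. Compound was dissolved in 0.154 N NaOH and neutralized with 0.154 N HCl (final 0.9% NaCl). Dosed ip daily ×5, starting 24 h after implant. Recorded body weight change on day 8, survival range, median survival and 30-day survivors. ILS = (T/C − 1) × 100.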

Assay [4] deals with L1210. Nature of the assay: Antitumor activity in mice with intraperitoneal implanted L1210 lymphoid leukemia at the dose 75 mg/kg/day x 5 was determined as weight change (g/mouse) on 8th day. The format is functional. The method in brief: as §1
Assay [5] relates to L1210. Nature of the assay: Antitumor activity in the mice with intraperitoneal implanted L1210 lymphoid leukemia at the dose 25 mg/kg/day x 5 was determined as percentage increase in the life span as compared with control tumor bearers. The format is functional. The settings on record: Mus musculus, L1210, ip. The method in brief:
as §2

For assay [6], the system named is L1210. Nature of the assay: Antitumor activity in the mice with intraperitoneal implanted L1210 lymphoid leukemia at the dose 25 mg/kg/day x 5 was determined and number of animals survived on 30 th day were reported; 0/8. The format is functional, Mus musculus. The method in brief:
as §2

Assay [7] has as its system L1210. Briefly: Antitumor activity in the mice with intraperitoneal implanted L1210 lymphoid leukemia at the dose 75 mg/kg/day x 5 was determined as percentage increase in the life span as compared with control tumor bearers. Type of assay: functional. The settings on record: Mus musculus, L1210, ip. The method in brief: (§3)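 C3D2F1/J female mice (C3H/HeJ female × DBA/2J male), groups of six to eight, average weight 25 g. Inoculated ip with 1 × 10^6 L1210 ascites cells taken from DBA/2Ha donor mice bearing 3-5 day old tumors. Compounds were dissolved in 0.154 N NaOH, neutralized with 0.154 N HCl (final 0.9% NaCl), and given ip daily for 5 days from 24 h post-implant. Median survival T/C; ILS = (T/C − 1) × 100; 30-day survivors counted.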

For assay [8], the system named is L1210. Briefly: Antitumor activity in the mice with intraperitoneal implanted L1210 lymphoid leukemia at the dose of 75 mg/kg/day x 5 was determined as mean survival of treated group compared to untreated; 18.5/9.5. The format is functional, Mus musculus.
Assay [9] concerns L1210. Briefly: Antitumor activity in the mice with intraperitoneal implanted L1210 lymphoid leukemia at the dose 75 mg/kg/day x 5 was determined and number of animals survived on 30 th day were reported; 1/8. Type of assay: functional, Mus musculus. The method in brief: as §3
Assay [10] has as its system L1210. Briefly: Antitumor activity in the mice with intraperitoneal implanted L1210 lymphoid leukemia at the dose of 25 mg/kg/day x 5 was determined as mean survival of treated group compared to untreated; 16/8.5. Type of assay: functional, Mus musculus. The method in brief:
as §3

Assay [11] has as its system L1210. Nature of the assay: Antitumor activity in the mice with intraperitoneal implanted L1210 lymphoid leukemia at the dose 50 mg/kg/day x 5 was determined as Survival time in days; Range is 17-24 days. The format is functional, Mus musculus. The method in brief:
as §2

Assay [12] concerns L1210. Briefly: Antitumor activity in the mice with intraperitoneal implanted L1210 lymphoid leukemia at the dose 75 mg/kg/day x 5 was determined as Survival time in days; Range is 14- >45 days. The format is functional, Mus musculus. The method in brief:
as §3

Assay [13] deals with L1210. Nature of the assay: Antitumor activity in the mice with intraperitoneal implanted L1210 lymphoid leukemia at the dose 25 mg/kg/day x 5 was determined as Survival time in days; Range is 8-21 days. The format is functional, Mus musculus. The method in brief:
as §2

Assay [14] has as its system L1210. Briefly: Antitumor activity in mice with intraperitoneal implanted L1210 lymphoid leukemia at the dose 25 mg/kg/day x 5 was determined as weight change (g/mouse) on 8th day. Type of assay: functional. The method in brief:
as §1

Assay [15] relates to L1210. Briefly: Antitumor activity in the mice with intraperitoneal implanted L1210 lymphoid leukemia at the dose 50 mg/kg/day x 5 was determined as percentage increase in the life span as compared with control tumor bearers. The format is functional. The note with it: Mus musculus, L1210, ip. The method in brief: as §3
The subject of assay [16] is L1210. Briefly: Antitumor activity in the mice with intraperitoneal implanted L1210 lymphoid leukemia at the dose of 50 mg/kg/day x 5 was determined as mean survival of treated group compared to untreated; 19/8. The format is functional, Mus musculus. The method in brief:
as §3

In assay [17] the test system is L1210. Nature of the assay: Antitumor activity in the mice with intraperitoneal implanted L1210 lymphoid leukemia at the dose 9.2 and 12.6 mg/kg/day x 5 was determined and number of animals survived on 30 th day were reported; 0/6. The format is functional, Mus musculus. The method in brief: as §3
In assay [18] the test system is L1210. Briefly: Antitumor activity in the mice with intraperitoneal implanted L1210 lymphoid leukemia at the dose 19.1 and 26 mg/kg/day x 5 was determined as percentage increase in the life span as compared with control tumor bearers. The format is functional, Mus musculus. The method in brief:
as §2

Assay [19] has as its system L1210. Nature of the assay: Antitumor activity in the mice with intraperitoneal implanted L1210 lymphoid leukemia at the dose of 9.2 and 12.6 mg/kg/day x 5 was determined as mean survival of treated group compared to untreated; 16.5/11. Type of assay: functional, Mus musculus.
The test system of assay [20] is L1210. Nature of the assay: Antitumor activity in the mice with intraperitoneal implanted L1210 lymphoid leukemia at the dose of 19.1 and 26 mg/kg/day x 5 was determined as mean survival of treated group compared to untreated; 10.5/10. Type of assay: functional, Mus musculus. The method in brief: as §3
Assay [21] deals with L1210. Nature of the assay: Antitumor activity in the mice with intraperitoneal implanted L1210 lymphoid leukemia at the dose 9.2 and 12.6 mg/kg/day x 5 was determined as percentage increase in the life span as compared with control tumor bearers. The format is functional, Mus musculus. The method in brief: as §3
The test system of assay [22] is L1210. Nature of the assay: Antitumor activity in the mice with intraperitoneal implanted L1210 lymphoid leukemia at the dose 19.1 and 26 mg/kg/day x 5 was determined as Survival time in days; Range is 9-12 days. Type of assay: functional, Mus musculus. The method in brief: as §2
Assay [23] has as its system L1210. Briefly: Antitumor activity in the mice with intraperitoneal implanted L1210 lymphoid leukemia at the dose 9.2 and 12.6 mg/kg/day x 5 was determined as Survival time in days; Range is 13-23 days. The format is functional, Mus musculus. The method in brief: as §3
Assay [24] deals with L1210. Briefly: Antitumor activity in mice with intraperitoneal implanted L1210 lymphoid leukemia at the dose 9.2 and 12.6 mg/kg/day x 5 was determined as weight change (g/mouse) on 8th day. Type of assay: functional. The method in brief: as §2
Assay [25] deals with L1210. Briefly: Antitumor activity in the mice with intraperitoneal implanted L1210 lymphoid leukemia at the dose 19.1 and 26 mg/kg/day x 5 was determined and number of animals survived on 30 th day were reported; 0/8. The format is functional, Mus musculus. The method in brief:
as §2

For assay [26], the system named is L1210. Nature of the assay: Antitumor activity in mice with intraperitoneal implanted L1210 lymphoid leukemia at the dose 19.1 and 26 mg/kg/day x 5 was determined as weight change (g/mouse) on 8th day. Type of assay: functional. The method in brief:
as §2

As a reminder, the ILS is how much longer treated animals lived than controls. High values mean much gain in survival, low ones little gain in survival. `C[C@]12CC[C@H]3[C@@H](CCC4=CC(=O)CC[C@@]43C)[C@@H]1CC[C@@H]2C(=O)COP(=O)(O)OC[C@H]1O[C@@H](n2ccc(N)nc2=O)[C@@H](O)[C@@H]1O`: the “ED 50” value with L1210 [1] worked out at 0.05 µM. Further, the results for the Weight change in the assay on L1210 [2], in the assay with L1210 [4] and in the assay with L1210 [14] were -0.94 g mouse-1, -0.09 g mouse-1 and -0.54 g mouse-1, respectively. For the same compound, the Survivors with L1210 [3] was determined as 0; with L1210 [6], 0; in the assay with L1210 [9], 1. For the same compound, the ILS at 25 mg/kg/day in the assay with L1210 [5] worked out at 88%. Moreover, in the assay with L1210 [7], the ILS at 75 mg/kg/day amounted to 95%. In addition, the T/C was determined as 18.5 in the assay on L1210 [8], 16 with L1210 [10] and 19 with L1210 [16]. Moreover, the Survival time in the assay on L1210 [11] is 17 days; in the assay with L1210 [12], 14 days; with L1210 [13], 8 days. Moreover, the ILS at 50 mg/kg/day with L1210 [15] is 138%.

Turning to `C[C@]12CC[C@H]3[C@@H](CCC4=CC(=O)CC[C@@]43C)[C@@H]1CC[C@@H]2C(=O)O.Nc1ccn([C@@H]2O[C@H](CO)[C@@H](O)[C@@H]2O)c(=O)n1`, the Survivors in the assay with L1210 [17] and in the assay with L1210 [25] was 0 throughout. In addition, the ILS in the assay on L1210 [18] is 5%; in the assay on L1210 [21], 50%. Further, the T/C in the assay on L1210 [19] worked out at 16.5; with L1210 [20], 10.5. The Survival time amounted to 9 days in the assay with L1210 [22] and 13 days with L1210 [23]. The Weight change in the assay with L1210 [24] is on record as -3.58 g mouse-1; with L1210 [26], -4.25 g mouse-1.
